Fh CTSL1 inh – cathepsin L1 inhibition, PFM18AAP counter-screen; recombinant F. hepatica cathepsin L1, Z-Leu-Arg-MCA fluorescence; inhibition, % at 5.96 µM; 300,000 compounds, 0.49% hits; AID 1906;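 active = inhibition above the mean of all tested compounds plus 3 SD, set per screening campaign, cut at about 17% in these data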
PAD4 FP inh – PAD4 (human) enzyme inhibition | AID 485272 | recombinant PAD4, RCA probe fluorescence polarization | inhibition, % at 6.36 µM | 330,000 compounds, 0.41% hits;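 active = percent inhibition above a cutoff equal to the mean of all tested compounds plus 3 SD, cut at about 15% in these data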
TDP2 absorb – blocks human TDP2 phosphodiesterase activity. inhibition, % at 12.8 µM. AID 720702. recombinant TDP2, T5PNP hydrolysis, p-nitrophenol absorbance 415 nm. 370,000 compounds, 0.34% hits. O95551;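 active = inhibition above the mean of all tested compounds plus 3 SD, set per campaign, cut at about 25% in these data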
Target sequence (O95551 whole entry, looked up): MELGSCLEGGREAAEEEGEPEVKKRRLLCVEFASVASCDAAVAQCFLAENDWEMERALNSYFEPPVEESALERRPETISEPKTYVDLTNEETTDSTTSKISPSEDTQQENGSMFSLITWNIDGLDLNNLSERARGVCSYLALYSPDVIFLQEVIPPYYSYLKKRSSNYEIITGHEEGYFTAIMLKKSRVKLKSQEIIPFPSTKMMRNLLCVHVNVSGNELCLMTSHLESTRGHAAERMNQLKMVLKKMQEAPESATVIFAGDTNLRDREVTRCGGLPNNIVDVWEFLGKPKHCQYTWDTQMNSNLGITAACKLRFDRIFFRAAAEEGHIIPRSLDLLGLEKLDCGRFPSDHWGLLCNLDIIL
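System: recombinant human TDP2 / Amount: 120 nM TDP2 per well / Also added: 5 mM T5PNP chromogenic substrate / Doses: 12.8 µM single point, 1% DMSO / Incubation: 2 h at 37 °C / Detection: p-Nitrophenol epi absorbance / Evaluation: % inhibition relative to enzyme-containing and enzyme-free wells / Repeats: singlicate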
GSTO1 inh – GSTO1 inhibition, counter-screen for RBBP9 inhibitors; recombinant GSTO1, activity-based probe fluorescence polarization; inhibition, % at 5.96 µM; AID 1974; 300,000 compounds, 1.1% hits;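 active = inhibition above the campaign mean inhibition plus 3 SD, cut at about 35% in these data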
Hits are given with their value; . = inactive; / = no result shown. The list is not random: actives were taken first. Their share in the collection is about 1.4%.

SMILES	Fh CTSL1 inh	PAD4 FP inh	TDP2 absorb	GSTO1 inh
O=C(O)c1[nH]c2ccccc2c1C(c1cc(Cl)cc([N+](=O)[O-])c1O)c1c(C(=O)O)[nH]c2ccccc12	.	.	.	73.8
COc1ccc(N(C(=O)Cc2cccs2)C(C(=O)NC2CCCC2)c2ccncc2)cc1OC (stereo unspecified)	.	.	.	.
CCOC(=O)C(C)(C)N(Cc1ccc(C)cc1)S(=O)(=O)c1ccc(Cl)c([N+](=O)[O-])c1	.	.	.	62
O=C(NCc1ccc2c(c1)OCO2)c1ccc(COc2cccc(Cl)c2)o1	22	.	.	.
COc1ccc(NC(=O)C(=O)NNC(=O)c2cccs2)cc1	19	.	.	.
O=C(OCc1ccccc1)Oc1cncc(C(=O)O)c1	.	.	.	35
O=C(Cn1cc(COC(=O)c2c3ccccc3cc3ccccc23)nn1)c1ccc(O)cc1	/	/	.	/
O=C(CCl)NC1CCCCN(Cc2ccc(OC(F)(F)F)cc2)C1=O (stereo unspecified)	/	/	.	/
COc1cccc2cc(-c3ccnc(=S)[nH]3)oc12	.	44.6	/	.
CC(=O)CS(=O)(=O)c1ccc(Oc2ccc(S(=O)(=O)CC(C)=O)cc2)cc1	24.4	.	.	.
c1ccc(Cn2c(SCC3CCC3)nnc2-c2cccnc2)cc1	/	/	.	/
COc1ccc(CCNC(=O)CSc2ccc3ccccc3c2)cc1OC	.	.	.	.
Cc1ccn2cc(-c3cccc(NC(=O)C(C)C)c3)nc2c1	.	.	.	.
COc1cccc(NC(=O)Nc2cccc(C(=O)O)c2)c1	.	.	.	.
CCC(=O)Nc1cccc(-c2cnc3ccccc3n2)c1	.	.	.	.
O=C(Nc1ccc(Cl)c(Cl)c1)c1cccc2c1-c1ccccc1C2=O	/	/	.	/
O=C(COC(=O)[C@H](Cc1ccccc1)N1C(=O)c2ccccc2C1=O)Nc1ccc2c(c1)OCO2	23	.	.	.
S=C(NCCNCc1ccccc1)NC1CCCCC1	19.0	.	/	.
CC1CN(c2nc3ccccc3nc2SCC(=O)N2CCN(S(=O)(=O)c3ccccc3)CC2)CC(C)O1 (stereo unspecified)	/	/	.	/
NS(=O)(=O)c1ccc(Nc2ccc([N+](=O)[O-])c3nonc23)cc1	.	.	.	36.7
O=C(CSc1ccc2ccccc2c1)NCCc1ccc(O)c(O)c1	.	.	.	52.4
O=C(Cc1ccc(Cl)cc1)N/N=C/c1cccc(O)c1	17.7	.	.	.
COc1ccc(-c2ncnc(C(F)(F)F)c2-c2csc(C)n2)c(O)c1	18.4	.	.	.
Cc1n[nH]c(C)c1S(=O)(=O)NCCc1ccccc1	/	/	.	/
NC(=O)NNC(=S)Nc1cccc2ccccc12	91	.	.	.
SMILES	Fh CTSL1 inh	PAD4 FP inh	TDP2 absorb	GSTO1 inh
O=S(=O)(N[C@@H]1CCCC[C@H]1N1CCOCC1)c1ccc(Cl)cc1	/	/	.	/
COc1ccc(/C(C)=N/OC/C(O)=C(\C#N)c2nc3ccccc3[nH]2)c(OC)c1	.	.	.	36.9
O=C(CNC(=O)C1CCCCC1)OCC(=O)c1ccc(Cl)s1	18	.	.	.
Cc1cccc(NC(=O)CSc2nnc(-c3ccco3)c(-c3ccco3)n2)c1	/	/	.	/
Cn1c(=O)c2c(nc(OCc3ccccc3)n2C)n(C)c1=O	.	.	.	.
CCOC(=O)[C@H](Cc1ccccc1)NC(=O)[C@H]1C[C@@]2(N3CCCCC3)c3ccccc3N(C(=O)OC(C)(C)C)[C@H]2N1C(=O)OC(C)(C)C	/	/	.	/
O=C(NC(=S)Nc1ccc(S(=O)(=O)N2CCCCC2)cc1)c1ccccc1	.	.	.	.
COc1ccc(COC(=O)NNC(=O)c2ccccc2Cl)cc1	52	.	.	.
O=C(NCc1ccco1)/C(=C\C=C\c1ccccc1)NC(=O)c1ccco1	16.7	.	.	.
Cc1ccc(NC2=C(Cl)C(=O)OC2OC(=O)c2ccco2)cc1 (stereo unspecified)	81	.	.	.
O=C(O)C1Nc2c(C(=O)N3CCOCC3)cccc2C2C=CCC12 (stereo unspecified)	.	.	/	35.7
O=C(COc1ccccc1Cc1ccccc1)NCCCN1CCOCC1	19.8	.	.	.
Cc1ccc(C(=O)Nc2cccc(N(C)S(C)(=O)=O)c2)cc1S(=O)(=O)Nc1ccccc1	19	.	.	.
Clc1ccc(Oc2nc3ccccc3n3cccc23)cc1	26	.	.	.
